Activity calls are given as the source filed them. The rule behind the calls is not given here.
Columns and labels:
L1210 [1] = experiment: Antitumor activity against mouse L1210 cells allografted in B6D2F1 mouse assessed as mean survival period at 200 ug/kg, ip tid administered on day 1 to 9 measured after 366 days relative to vehicle-treated control; assay type: functional
Procedure, shortened: (§1)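 L1210 cells (1 × 10^6) injected i.p. into B6D2F1 mice on day 0; 10 mice per group, randomized to vehicle or treatment. Dosing in 100% DMSO i.p. on days 1, 5 and 9 at 60–2500 μg/kg/inj. Animals were monitored daily and weighed twice weekly, with follow-up extended to 366 days. T/C = total survival days of the treated group ÷ total survival days of the control group × 100.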

[2] = Half life in mouse plasma
[3] = Cytotoxicity against human PC3MM2 cells assessed as growth inhibition under aerobic condition after 72 hrs by SRB assay; assay type: functional, cell-based; conditions: PC3MM2, 72 h
Procedure, shortened: (§2)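 Before the assay, A549 and PC3/MM2 cells were adapted for one week under hypoxia (37 °C, 5% CO2, 0.5% O2), subcultured twice; viability was checked by trypan blue. Cells were plated, held 24 h aerobic (37 °C, 5% CO2) or hypoxic, then exposed 72 h to 10 concentrations. SRB read-out per NCI DTP. Growth = [(Ti − Tz)/(C − Tz)] × 100%. IC50 by sigmoidal nonlinear regression, n = 3 independent experiments.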

[4] = Half life of the compound in phosphate buffer at pH 7
[5] = Half life in human plasma
L1210 [6] = experiment: Antitumor activity against mouse L1210 cells allografted in B6D2F1 mouse assessed as mean survival period at 2500 ug/kg, ip tid administered on day 1 to 9 measured after 366 days relative to vehicle-treated control; assay type: functional; procedure, shortened: as §1
[7] = Half life of the compound in HCl/EtOAc at 23 degC; assay type: physicochemical
[8] = Fraction unbound in human plasma; assay type: ADME, cell-free
A549 [9] = experiment: Cytotoxicity against human A549 cells assessed as growth inhibition under hypoxic condition after 72 hrs by SRB assay; assay type: functional, cell-based; conditions: A549, 72 h; procedure, shortened: as §2
A549 [10] = experiment: Hypoxic cytotoxicity ratio of IC50 for human A549 cell under aerobic condition to IC50 for human A549 cells under hypoxic condition; assay type: functional
A549 [11] = experiment: Cytotoxicity against human A549 cells assessed as growth inhibition under aerobic condition after 72 hrs by SRB assay; assay type: functional, cell-based; conditions: A549, 72 h; procedure, shortened: as §2
L1210 [12] = experiment: Antitumor activity against mouse L1210 cells allografted in B6D2F1 mouse assessed as mean survival period at 500 ug/kg, ip tid administered on day 1 to 9 measured after 366 days relative to vehicle-treated control; assay type: functional; procedure, shortened: as §1
Neurospora discreta [13] = experiment: Induction of Neurospora discreta w794 [5-32P]-DNA alkylation thermal-induced strand cleavage at 1 x 10^-2 M incubated for 48 hrs at 23 degC followed by thermolysis at 100 degC measured after 30 mins by PAGE/autoradiographic analysis
[14] = Cytotoxicity against human PC3MM2 cells assessed as growth inhibition under hypoxic condition after 72 hrs by SRB assay; assay type: functional, cell-based; conditions: PC3MM2, 72 h; procedure, shortened: as §2
L1210 [15] = experiment: Antitumor activity against mouse L1210 cells allografted in B6D2F1 mouse assessed as mean survival period at 1000 ug/kg, ip tid administered on day 1 to 9 measured after 366 days relative to vehicle-treated control; assay type: functional; procedure, shortened: as §1
L1210 [16] = experiment: Cytotoxicity against mouse L1210 cells assessed as growth inhibition after 72 hrs by phosphatase assay; assay type: functional, cell-based
Procedure, shortened: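 L1210 mouse leukemia cells were seeded at 30,000 cells/mL in DMEM with 10% FBS and grown 24 h at 37 °C, 5% CO2. DMSO dilutions were then added at six concentrations between 0–100 or 0–1000 nM, in duplicate, for 72 h. Read-out: phosphatase substrate in 0.1 M NaOAc pH 5.5 with 0.1% Triton X-100, 5 min at 37 °C, stopped with NaOH, A405. IC50 is the average of ≥4 determinations.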

L1210 [17] = experiment: Antitumor activity against mouse L1210 cells allografted in B6D2F1 mouse assessed as mean survival period at 60 ug/kg, ip tid administered on day 1 to 9 measured after 366 days relative to vehicle-treated control; assay type: functional; procedure, shortened: as §1
[18] = Stability of the compound in H2, Pd/C, MeOH, at 23 degC after 1 hr; assay type: physicochemical
[19] = Stability of the compound in Mo(CO)6, MeCN/H2O after 3 hrs; assay type: physicochemical
Mus musculus [20] = experiment: Toxicity in B6D2F1 mouse allografted with mouse L1210 cells assessed as mortality at 60 ug/kg, ip tid administered on day 1 to 9 measured after 366 days; assay type: organism-based; conditions: in vivo, 0.06 mg/kg, 8784 h
Procedure, shortened: (§3)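 Syngeneic L1210 cells (1 × 10^6) were given i.p. to B6D2F1 mice on day 0; 10 per group. Compound in 100% DMSO was injected i.p. on days 1, 5 and 9. Animals were monitored daily and weighed twice weekly, with the study extended to 366 days. Deaths from drug toxicity were recorded.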

[21] = Hypoxic cytotoxicity ratio of IC50 for human PC3MM2 cell under aerobic condition to IC50 for human PC3MM2 cells under hypoxic condition; assay type: functional
[22] = Fraction unbound in mouse plasma; assay type: ADME, cell-free
Neurospora discreta [23] = experiment: Induction of Neurospora discreta w794 [5-32P]-DNA alkylation assessed as thermal-induced strand cleavage at 1 x 10^-5 M incubated for 2 hrs at 23 degC followed by thermolysis at 100 degC for 30 mins measured after 12 to 24 hrs by PAGE/autoradiographic analysis in presence of L-glutathione
Neurospora discreta [24] = experiment: Induction of Neurospora discreta w794 [5-32P]-DNA alkylation assessed as thermal-induced strand cleavage at 1 x 10^-5 M incubated for 2 hrs at 23 degC followed by thermolysis at 100 degC measured after 30 mins by PAGE/autoradiographic analysis in absence of L-glutathione
Procedure, shortened: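 Labeled DNA was incubated with agent for 2 h at 23 °C. Unbound agent was removed by EtOH precipitation, then thermolysis for 30 min at 100 °C, 8% denaturing PAGE and autoradiography, with Sanger G, C, A, T lanes as markers. In the glutathione arm, agent at 1 × 10−5 M was first held at 37 °C with 1 M L-glutathione for 12 or 48 h.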

L1210 [25] = experiment: Antitumor activity against mouse L1210 cells allografted in B6D2F1 mouse assessed as mean survival period at 100 ug/kg, ip tid administered on day 1 to 9 measured after 366 days relative to vehicle-treated control; assay type: functional; procedure, shortened: as §1
Mus musculus [26] = experiment: Toxicity in B6D2F1 mouse allografted with mouse L1210 cells assessed as mortality at 100 to 250 ug/kg, ip tid administered on day 1 to 9 measured after 366 days; assay type: organism-based; conditions: in vivo, 8784 h; procedure, shortened: as §3
L1210 [27] = experiment: Antitumor activity against mouse L1210 cells allografted in B6D2F1 mouse assessed as mean survival period at 250 ug/kg, ip tid administered on day 1 to 9 measured after 366 days relative to vehicle-treated control; assay type: functional; procedure, shortened: as §1
Neurospora discreta [28] = experiment: Induction of Neurospora discreta w794 [5-32P]-DNA alkylation assessed as thermal-induced strand cleavage at 1 x 10^-5 M to 1 X 10^-4 M incubated for 48 hrs at 23 degC followed by thermolysis at 100 degC measured after 30 mins by PAGE/autoradiographic analysis
Neurospora discreta [29] = experiment: Induction of Neurospora discreta w794 [5-32P]-DNA alkylation assessed as thermal-induced strand cleavage at 1 x 10^-3 M incubated for 2 hrs at 23 degC followed by thermolysis at 100 degC for 30 mins measured after 12 to 24 hrs by PAGE/autoradiographic analysis in absence of L-glutathione
Procedure, shortened: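 Agent incubated with 5′-32P-labelled w794 DNA at 23 °C for 2 h; unbound agent removed by EtOH precipitation. Thermolysis at 100 °C for 30 min induced strand cleavage at alkylation sites. Read-out by 8% denaturing PAGE and autoradiography, alongside Sanger G, C, A and T sequencing lanes and untreated control DNA. No glutathione present.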

Neurospora discreta [30] = experiment: Induction of Neurospora discreta w794 [5-32P]-DNA alkylation assessed as thermal-induced strand cleavage at 1 x 10^-3 M incubated for 2 hrs at 23 degC followed by thermolysis at 100 degC for 30 mins measured after 12 to 48 hrs by PAGE/autoradiographic analysis in presence of L-glutathione; conditions: in the assay text read “1 x 10^-5 M” for “1 x 10^-3 M”
Procedure, shortened: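 Agent first held with 1 M L-glutathione at 37 °C for 12 or 48 h to cause reductive activation. It was then incubated with 5′-32P-labelled w794 DNA at 23 °C for 2 h, and unbound agent was removed by EtOH precipitation. Thermolysis followed at 100 °C for 30 min, then 8% denaturing PAGE and autoradiography against Sanger sequencing lanes.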

Neurospora discreta [31] = experiment: Induction of Neurospora discreta w794 [5-32P]-DNA alkylation assessed as thermal-induced strand cleavage at 1 x 10^-3M incubated for 48 hrs at 23 degC followed by thermolysis at 100 degC for 30 mins measured after 12 to 48 hrs by PAGE/autoradiographic analysis in presence of L-glutathione

## CN1Oc2cc3c(c4cccc(c24)C1=O)[C@H](CCl)CN3C(=O)c1cc2cc(NC(=O)c3cc4ccccc4[nH]3)ccc2[nH]1
L1210 [1]
  T/C: >386
[2]
  half-life: > 48 h
[3]
  IC50: 350 nM
[4]
  half-life: > 672 h
[5]
  half-life: > 168 h
L1210 [6]
  T/C: >1500
[7]
  half-life: > 72 h
[8]
  fraction unbound: < 0.05
A549 [9]
  IC50: 5 nM
A549 [10]
  Ratio IC50: 5
A549 [11]
  IC50: 25 nM
L1210 [12]
  T/C: >1142
Neurospora discreta [13]
  Activity: inactive
[14]
  IC50: 35 nM
L1210 [15]
  T/C: >1130
L1210 [16]; Mus musculus, L1210, 72 h
  IC50: 0.99 nM
L1210 [17]
  T/C: 159
[18]
  Stability: Unstable
[19]
  Stability: Unstable
Mus musculus [20]
  Activity: Toxic
[21]
  Ratio IC50: 10

## O=C1Nc2cccc3c4c(cc(c23)O1)N(C(=O)c1cc2cc(NC(=O)c3cc5ccccc5[nH]3)ccc2[nH]1)C[C@H]4CCl
[3]
  IC50: 320 nM
A549 [9]
  IC50: 90 nM
A549 [10]
  Ratio IC50: 1
A549 [11]
  IC50: 90 nM
[14]
  IC50: 170 nM
[21]
  Ratio IC50: 1.9

## O=C(Nc1ccc2[nH]c(C(=O)N3C[C@@H](CCl)c4c3cc3c5c(cccc45)C(=O)NO3)cc2c1)c1cc2ccccc2[nH]1
[2]
  half-life: > 48 h
[22]
  fraction unbound: < 0.05
Neurospora discreta [23]
  Activity: Active
Neurospora discreta [24]
  Activity: inactive
L1210 [16]; Mus musculus, L1210, 72 h
  IC50: 0.3 nM

## O=C(Nc1ccc2[nH]c(C(=O)N3C[C@H](CCl)c4c3cc3c5c(cccc45)C(=O)NO3)cc2c1)c1cc2ccccc2[nH]1
L1210 [16]; Mus musculus, L1210, 72 h
  IC50: 65 nM

## O=C(Nc1ccc2[nH]c(C(=O)N3C[C@@H](CCl)c4c3cc(O)c3ccccc43)cc2c1)c1cc2ccccc2[nH]1 [SECO-CBI-INDOLE]
L1210 [25]
  T/C: 36
Mus musculus [26]
  Activity: Toxic
L1210 [27]
  T/C: 21
L1210 [12]
  T/C: 17
Neurospora discreta [28]
  Activity: Active
L1210 [17]
  T/C: >284

## COc1c(O)c2c(c3cc(C(=O)N4CCc5c4c(O)c(OC)c4[nH]c(C(=O)N6CC7CC78C6=CC(=O)c6[nH]cc(C)c68)cc54)[nH]c13)CCN2C(N)=O (stereo not given) [CC-1065]
L1210 [16]; Mus musculus, L1210, 72 h
  IC50: 0.02 nM

## COC(=O)c1cc2c([nH]1)C(=O)C=C1N(C(=O)c3cc4cc(OC)c(OC)c(OC)c4[nH]3)CC3CC123 (stereo not given) [DUOCARMYCIN SA]
L1210 [16]; Mus musculus, L1210, 72 h
  IC50: 0.1 nM

## CN1Oc2cc3c(c4cccc(c24)C1=O)[C@@H](CCl)CN3C(=O)OC(C)(C)C
L1210 [16]; Mus musculus, L1210, 72 h
  IC50: > 1000 nM

## CC(C)(C)OC(=O)NOc1cc2c(c3ccccc13)[C@H](CCl)CN2C(=O)c1cc2cc(NC(=O)c3cc4ccccc4[nH]3)ccc2[nH]1
Neurospora discreta [29]
  Activity: inactive
Neurospora discreta [30]
  Activity: Active

## CC(C)(C)OC(=O)N1C[C@H](CCl)c2c1cc1c3c(cccc23)C(=O)NO1
L1210 [16]; Mus musculus, L1210, 72 h
  IC50: > 1000 nM

## O=C(Nc1ccc2[nH]c(C(=O)N3CC(CCl)c4c3cc(O)c3ccccc43)cc2c1)c1cc2ccccc2[nH]1 (stereo not given)
L1210 [16]; Mus musculus, L1210, 72 h
  IC50: 0.9 nM

## CC(C)(C)OC(=O)N1C[C@H]2C[C@@]23C1=CC(=O)c1ccccc13
L1210 [16]; l1210
  IC50: 900 nM

## CNC(=O)c1cccc2c3c(cc(O)c12)N(C(=O)c1cc2cc(NC(=O)c4cc5ccccc5[nH]4)ccc2[nH]1)CC3CCl (racemic)
Neurospora discreta [31]
  Activity: Active
L1210 [16]; Mus musculus, L1210, 72 h
  IC50: 0.073 nM

## CN1Oc2cc3c(c4cccc(c24)C1=O)[C@@H](CCl)CN3C(=O)c1cc2cc(NC(=O)c3cc4ccccc4[nH]3)ccc2[nH]1
L1210 [16]; Mus musculus, L1210, 72 h
  IC50: 740 nM
